Measurements as given in article PMC3549054 (Biochemistry, 2012).
Entries after “also recorded” stand apart in the source; their conditions may differ. Read-outs that look alike come from different tables or passages of the source.

Assays:
CBS = settings: ref [44]; cited from earlier work
[1] = molecular target: Fe(II)-GAPDH (ferrous rGAPDH-heme) (Oryctolagus cuniculus, UniProt P46406); assay: Stopped-flow kinetics of CO binding to Fe; set-up: species or system rabbit
rabbit GAPDH = rabbit GAPDH (Oryctolagus cuniculus, UniProt P46406); assay: UV-visible binding of protoporphyrin IX analogs to rabbit GAPDH
Sequence of rabbit GAPDH (P46406 2-333 limits assumed): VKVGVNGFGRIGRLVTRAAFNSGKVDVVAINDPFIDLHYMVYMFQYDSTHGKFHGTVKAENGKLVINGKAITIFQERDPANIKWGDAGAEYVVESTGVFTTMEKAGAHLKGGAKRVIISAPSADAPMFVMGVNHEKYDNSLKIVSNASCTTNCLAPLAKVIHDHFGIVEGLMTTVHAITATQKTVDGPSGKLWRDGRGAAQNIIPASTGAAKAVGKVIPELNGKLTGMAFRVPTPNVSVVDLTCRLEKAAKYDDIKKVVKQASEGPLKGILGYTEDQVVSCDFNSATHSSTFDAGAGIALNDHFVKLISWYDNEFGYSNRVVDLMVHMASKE

rGAPDH [2] = molecular target: T1, rGAPDH (Oryctolagus cuniculus, UniProt P46406); assay: Ethoxylation of His residues with DEPC, then heme binding by UV-vis; assay type: biochemical, rabbit; settings: 15 mM DEPC, 2 h on ice
T1 sequence (P46406 2-333 limits assumed): as above
Summary of the method: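 Recombinant rabbit GAPDH (N-His6, E. coli BL21(DE3), Ni-NTA purified), 100 µM apo or preformed with 20 µM heme, treated with 15 mM DEPC on ice in 40 mM EPPS pH 7.6, 150 mM NaCl, 10% glycerol. Excess DEPC removed by three buffer exchanges on 10 kDa spin columns. Protein diluted to ~40 µM; UV-vis spectra taken before and after adding 8 µM fresh hemin.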

Ferric rGAPDH-heme = Ferric rGAPDH-heme (Oryctolagus cuniculus, UniProt P46406); assay type: binding, rabbit
Sequence of Ferric rGAPDH-heme (P46406 2-333): as the sequence (P46406 2-333 limits assumed) above

rGAPDH [3] = molecular target: T1, rGAPDH; assay: Kinetics of heme transfer from GAPDH to apo-myoglobin, koff; assay type: binding, rabbit
rGAPDH [4] = molecular target: T1, rGAPDH; assay: Binding of pre-reduced heme to rGAPDH; set-up: species or system rabbit; settings: after 10 min
Shp = settings: ref [84], cited from earlier work
HasAp = settings: ref [34], cited from earlier work
Apo-DHR51-LBD = settings: read-out: Kd (direct); ref [81]; cited from earlier work
nitrobindin = settings: ref [68]; cited from earlier work
[5] = molecular target: HRI (heme regulated inhibitor), eIF2α; settings: ref [60], cited from earlier work
rGAPDH [6] = molecular target: T1, rGAPDH; assay: GAPDH dehydrogenase activity assay; assay type: biochemical, rabbit; settings: data not shown
Summary of the method: (§1)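 NADH formation was followed at 340 nm (ε340 = 6.22 mM−1cm−1) in 40 mM triethanolamine, 50 mM Na2HPO4, 0.2 mM EDTA, pH 8.9, with 2 mM NAD and 2 mM D-glyceraldehyde 3-phosphate. Reactions were started with ~1 µg enzyme. The rabbit enzyme was N-His6, Ni-NTA purified; the human enzyme was a GST fusion cleaved with thrombin. Both were expressed in E. coli.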

HtsA = settings: ref [83], cited from earlier work
Sperm whale Mb = settings: ref [56]; cited from earlier work
pa-HO = settings: ref [57], cited from earlier work
Rv0203 = settings: ref [85], cited from earlier work
BSA = settings: cited from earlier work
[7] = molecular target: Nuclear hormone receptor, Rev-erb β; settings: read-out: Kd (direct), ref [14], cited from earlier work
hGAPDH = hGAPDH (Homo sapiens, UniProt P04406); assay: GAPDH dehydrogenase activity assay; assay type: biochemical; settings: data not shown
Sequence of hGAPDH (P04406 2-335 limits assumed): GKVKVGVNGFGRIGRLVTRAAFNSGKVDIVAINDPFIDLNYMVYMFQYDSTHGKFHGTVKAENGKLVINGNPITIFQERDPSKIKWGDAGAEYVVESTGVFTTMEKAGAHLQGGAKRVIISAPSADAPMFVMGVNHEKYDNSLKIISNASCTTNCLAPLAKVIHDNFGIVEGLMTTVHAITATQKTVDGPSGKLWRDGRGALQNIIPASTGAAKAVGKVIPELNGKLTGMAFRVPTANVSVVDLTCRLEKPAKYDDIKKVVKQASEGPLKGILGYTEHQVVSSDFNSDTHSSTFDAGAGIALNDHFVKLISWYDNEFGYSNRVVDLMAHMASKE
Summary of the method: as §1

CcmE = settings: ref [82], cited from earlier work
HTP (PhuT) = settings: ref [21], cited from earlier work
rGAPDH [8] = molecular target: T1, rGAPDH; assay: Stopped-flow kinetics of heme binding to GAPDH, kon; set-up: species or system rabbit; settings: ferric heme, 10 °C
Summary of the method: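 N-terminally His6-tagged rabbit GAPDH, expressed in E. coli BL21(DE3) and Ni-NTA purified. Freshly prepared hemin (5 µM) was mixed by stopped-flow at 10 °C with rGAPDH at 10–80 µM in 100 mM EPPS pH 7.6, 150 mM NaCl and 10% glycerol. Traces were collected on a diode array detector, and kobs was obtained from single-exponential fits.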

rGAPDH [9] = molecular target: T1, rGAPDH; assay: Spectrophotometric titration of GAPDH with hemin; assay type: binding, rabbit
PhuS = settings: ref [57]; cited from earlier work
[10] = Redox potentiometry of rGAPDH-heme; assay type: physicochemical; settings: titration of ferric complex with dithionite
[11] = CO-saturated buffer (1 mM final concentration), 10 °C
[12] = fit of Equation 2 to fast phase
[13] = pH 7.4 (Tris, 100 mM, 10% glycerol), room temperature

Sequence of Fe(II)-GAPDH (ferrous rGAPDH-heme) (P46406 2-333): as the sequence (P46406 2-333 limits assumed) above

[C-]#[O+] [CO, carbon monoxide]
rebinding rate ratio for displacement of Cys^52 by CO (CBS): 106 µM
kobs, 6-coord, 420 nm [1]: 1.2 s⁻¹
kobs1 (fast phase) of CO binding [1, 11]: 1.5 s⁻¹
kobs2 (slow phase) of CO binding [1, 11]: 0.068 s⁻¹
rate of distal ligand displacement by CO ([1]; [CO]>0.2 mM): 1.75 s⁻¹
axial ligand dissociation rate constant k−Y [1, 12]: ~ 2 s^−1
ligand rebinding rate ratio kY/k'CO [1, 12]: ~ 0.1 mM
kobs 5-coord, 410 nm ([1]; saturating [CO], [rGAPDHtetramer]/[heme] < 1:1): 4.3 s⁻¹

C=Cc1c(C)c2cc3[nH]c(cc4nc(cc5nc(cc1[nH]2)C(C)=C5CCC(=O)[O-])C(CCC(=O)[O-])=C4C)c(C)c3C=C.[Co+2] [Co(III)-protoporph IX, Co(III)-protoporphyrin IX]
Binding to GAPDH (Comments) (rabbit GAPDH; [13]): LS, red-shift
Binding to GAPDH (Comments) (rabbit GAPDH; pH 7.4 (Tris, 100 mM, 10% glycerol), room temperature, listed as Co(III)-protoporphyrin IX): bound

CCOC(=O)OC(=O)OCC [DEPC, diethylpyrocarbonate]
effect of DEPC on preformed rGAPDH-heme spectral properties (rGAPDH [2]): did not alter; also recorded: had no effect; also recorded: does not alter
effect of DEPC treatment of heme-free rGAPDH on heme binding (rGAPDH [2]): abolished the protein’s ability to bind heme; also recorded: hampered heme binding completely; also recorded: unable to bind heme

C=CC1=C(C)c2cc3[nH]c(cc4nc(cc5[nH]c(cc1n2)c(C)c5CCC(=O)O)C(CCC(=O)O)=C4C)c(C)c3C=C [Protoporph IX, Protoporphyrin IX]
Binding to GAPDH (Comments) (rabbit GAPDH; [13]): No binding

[N-]=[N+]=[N-] [azide]
binding to ferric rGAPDH-heme / displacement of distal ligand (as summarised) (Ferric rGAPDH-heme): unable to bind; also recorded: not displaced

C=CC1=C(C)c2cc3[n-]c(cc4[n-]c(cc5nc(cc1n2)C(C)=C5C=C)c(C)c4CCC(=O)O)c(CCC(=O)O)c3C.[Fe+2] [ferrous heme]
koff of ferrous (reduced) heme (rGAPDH [3]; ferrous heme, 25 °C, anaerobic, single exponential): 0.0042 s⁻¹
fraction of total available reduced heme forming a complex with rGAPDH (rGAPDH [4]): 18%

C=CC1=C(C)c2cc3[n-]c(cc4[n-]c(cc5nc(cc1n2)C(C)=C5C=C)c(C)c4CCC(=O)O)c(CCC(=O)O)c3C.[Cl-].[Fe+3] [hemin, Fe(III)-protoporphyrin IX]
Kd (Shp; read-out: Kd (koff/kon)): 22 µM
kon (Shp): 1.6e+06 M⁻¹ s⁻¹
Kd (HasAp; read-out: Kd (koff/kon)): 35 µM
kon (HasAp): 1.6e+07 M⁻¹ s⁻¹
Kd (Apo-DHR51-LBD): 0.43 µM
heme loss rate (nitrobindin): 3.6e-05 s⁻¹
Binding to GAPDH (Comments) (rabbit GAPDH; [13]): LS, red-shift
Kd ([5]; read-out: Kd (koff/kon)): 0.00014 µM
koff [5]: 0.0015 s⁻¹
kon [5]: 1.1e+07 M⁻¹ s⁻¹
effect of heme binding on dehydrogenase activity (rGAPDH [6]): does not affect
Kd (HtsA; read-out: Kd (koff/kon)): 8 µM
kon (HtsA): 8e+07 M⁻¹ s⁻¹
koff (Sperm whale Mb): 8.4e-07 s⁻¹
kon (Sperm whale Mb): 7.6e+07 M⁻¹ s⁻¹
Kd (pa-HO; read-out: Kd (koff/kon)): 0.6 µM
koff (pa-HO): 0.066 s⁻¹
kon (pa-HO): 110000 M⁻¹ s⁻¹
Kd (Rv0203; read-out: Kd (koff/kon)): 0.00062 µM
koff (Rv0203): 0.082 s⁻¹
kon (Rv0203): 1.3e+08 M⁻¹ s⁻¹
heme dissociation rate (BSA; BSA-heme, ref [65]): 10^−2 s^−1
Kd (BSA; read-out: Kd (koff/kon), ref [56]): 0.00022 µM
koff (BSA; ref [56]): 0.011 s⁻¹
kon (BSA; ref [56]): 5e+07 M⁻¹ s⁻¹
Kd ([7]; Rev-erb β (oxidized)): 0.117 µM
Kd ([7]; Rev-erb β (reduced)): 0.023 µM
effect of heme binding on dehydrogenase activity (hGAPDH): does not affect
Kd (CcmE; read-out: Kd (direct) (M), high affinity): 2e-07 M
Kd (CcmE; read-out: Kd (direct) (M), low affinity): 1e-05 M
koff1 (fast phase) (rGAPDH [3]; ferric heme, 10 °C, bi-exponential fit): 0.007 s⁻¹
Kd (rGAPDH [3]; read-out: Kd (koff/kon) (M), from fast koff, Wild type rGAPDH): 3.9e-07 M
Kd (rGAPDH [3]; read-out: Kd (koff/kon) (M), from slow koff, Wild type rGAPDH): 1.9e-08 M
Kd (rGAPDH [3]; read-out: approximate affinities from koff/kon, ferric heme, 10 °C): 1.9e-08 to 3.9e-07 M
Kd (HTP (PhuT); read-out: Kd (direct)): 1200 µM
koff (HTP (PhuT)): 0.00038 s⁻¹
kon (rGAPDH [8]): 17800 M⁻¹ s⁻¹
Kd (rGAPDH [9]; read-out: Kd (direct), Wild type rGAPDH): 0.024 µM
Kd (rGAPDH [9]; read-out: dissociation constant (Kd), direct titration, 10 µM rGAPDH, hemin 0–35 µM, 100 mM Tris pH 7.4, 10% glycerol): 0.024 µM
koff (PhuS): 0.036 s⁻¹
kon (PhuS): 180000 M⁻¹ s⁻¹

c1c[nH]cn1 [imidazole]
binding to ferric rGAPDH-heme (spectral shift) (Ferric rGAPDH-heme): did not bind
binding to ferric rGAPDH-heme / displacement of distal ligand (as summarised) (Ferric rGAPDH-heme): unable to bind

N#C[S-].[Na+] [thiocyanate]
binding to ferric rGAPDH-heme (spectral shift) (Ferric rGAPDH-heme): did not bind

Fe(III)-2,4-diacetyldeuteroporph IX
Binding to GAPDH (Comments) (rabbit GAPDH; pH 7.4): LS, partial binding, red-shift

Fe(III)-deuteroporph IX
Binding to GAPDH (Comments) (rabbit GAPDH; pH 7.4): LS, red-shift

Fe(III)-mesoporph IX
Binding to GAPDH (Comments) (rabbit GAPDH; pH 7.4): LS, red-shift

GAPDH-heme: pre-formed complex of rabbit GAPDH with heme
midpoint potential, reductive titration [10]: −153 ± 4 mV

Zn(II)-protoporph IX
Binding to GAPDH (Comments) (rabbit GAPDH; pH 7.4): LS, partial binding, red-shift
